The source of these data is ChEMBL document CHEMBL1124824, “Synthesis and biological activity of atrial natriuretic factor analogues: effect of modifications to the disulfide bridge” (J Med Chem, 1990).

Assay [1] deals with T1, Atrial natriuretic peptide receptor 3 (Mus musculus, UniProt P70180).
T1 sequence (P70180 whole entry): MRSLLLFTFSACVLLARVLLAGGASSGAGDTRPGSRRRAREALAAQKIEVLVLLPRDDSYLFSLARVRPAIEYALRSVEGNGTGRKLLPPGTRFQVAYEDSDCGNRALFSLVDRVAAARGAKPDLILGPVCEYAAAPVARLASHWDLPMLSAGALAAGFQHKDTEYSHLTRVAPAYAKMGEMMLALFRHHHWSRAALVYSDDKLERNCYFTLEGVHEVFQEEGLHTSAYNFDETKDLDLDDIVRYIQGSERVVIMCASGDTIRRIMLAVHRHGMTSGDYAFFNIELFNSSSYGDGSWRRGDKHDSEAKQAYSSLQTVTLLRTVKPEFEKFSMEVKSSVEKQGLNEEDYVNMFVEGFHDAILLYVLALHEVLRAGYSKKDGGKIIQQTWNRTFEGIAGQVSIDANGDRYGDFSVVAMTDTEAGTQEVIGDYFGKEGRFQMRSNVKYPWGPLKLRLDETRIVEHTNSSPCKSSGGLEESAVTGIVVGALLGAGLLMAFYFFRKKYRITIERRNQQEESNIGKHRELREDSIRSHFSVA
The assay is described as follows: Binding affinity was determined based on the displacement of [125]r-ANF (99-126) from binding sites on mouse fibroblasts (NIH 3T3) cells (Atrionatriuretic peptide receptor C).

In assay [2] the target is T2, Atrial natriuretic peptide receptor 2 (Bos taurus, UniProt P46197).
T2 sequence (P46197 whole entry): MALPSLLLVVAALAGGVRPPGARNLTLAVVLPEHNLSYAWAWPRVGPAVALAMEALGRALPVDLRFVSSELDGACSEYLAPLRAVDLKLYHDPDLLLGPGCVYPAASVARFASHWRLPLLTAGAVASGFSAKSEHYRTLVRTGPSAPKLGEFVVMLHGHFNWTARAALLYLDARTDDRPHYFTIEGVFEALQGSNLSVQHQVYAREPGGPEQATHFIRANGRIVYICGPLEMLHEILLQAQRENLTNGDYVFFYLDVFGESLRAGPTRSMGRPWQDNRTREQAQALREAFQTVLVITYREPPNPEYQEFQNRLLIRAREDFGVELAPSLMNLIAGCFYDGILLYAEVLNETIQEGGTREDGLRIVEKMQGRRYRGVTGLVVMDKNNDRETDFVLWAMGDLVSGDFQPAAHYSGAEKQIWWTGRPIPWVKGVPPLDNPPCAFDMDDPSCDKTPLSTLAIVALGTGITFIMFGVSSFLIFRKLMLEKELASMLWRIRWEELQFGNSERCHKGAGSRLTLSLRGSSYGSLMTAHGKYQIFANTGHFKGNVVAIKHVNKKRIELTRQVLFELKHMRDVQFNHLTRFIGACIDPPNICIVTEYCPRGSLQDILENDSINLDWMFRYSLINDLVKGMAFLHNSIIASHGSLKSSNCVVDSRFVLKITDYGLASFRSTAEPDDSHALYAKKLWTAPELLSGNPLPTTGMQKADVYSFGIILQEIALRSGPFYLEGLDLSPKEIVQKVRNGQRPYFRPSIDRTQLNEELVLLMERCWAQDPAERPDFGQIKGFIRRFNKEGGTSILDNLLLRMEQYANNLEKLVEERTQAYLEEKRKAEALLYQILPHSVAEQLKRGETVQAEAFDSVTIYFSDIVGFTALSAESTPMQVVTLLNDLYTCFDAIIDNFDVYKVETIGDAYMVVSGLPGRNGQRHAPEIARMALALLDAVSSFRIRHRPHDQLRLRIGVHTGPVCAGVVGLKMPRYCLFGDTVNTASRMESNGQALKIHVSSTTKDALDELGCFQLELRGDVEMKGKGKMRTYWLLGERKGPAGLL
The assay is described as follows: Binding affinity was determined based on the displacement of [125]r-ANF (99-126) from binding sites on bovine adrenal zona glomerulosa cell membranes (Atrionatriuretic peptide receptor B).

Assay [3] is filed under the species Oryctolagus cuniculus. The assay is described as follows: Compound was tested for the inhibition of the stimulated contractions of the superfused rabbit thoracic aortic rings. The class given is functional, Aorta. The gist of the method: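 Rabbit thoracic aorta rings (4 mm) were held isometrically at 10-g resting tension, superfused and precontracted with phenylephrine. Test peptide was added to the superfusate above the tissue in successively higher doses after each recovery. Doses were based on peptide content. EC50 came from the dose-response curve, mean of three determinations ± SEM.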

The species entered for assay [4] is Rattus norvegicus. The experiment in a line: Compound was tested for the K+ excretion for treated over control animals. The class given is functional. The procedure, abridged:
(§1)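 Male Sprague-Dawley rats (300-325 g) under halothane/lidocaine had femoral artery, femoral vein and bladder cannulated. After at least 1 h of recovery in restraint, they received Ringer's (1.2 mL/h), with 10-min urine collections over a 30-min control period. Infusion of 0.5 μg/kg per min for 30 min and a 30-min Ringer's recovery followed. Na+, K+ and Cl- were measured with an electrolyte analyzer, reported as treated minus control μmol/sample. Volume ratio is treated/control over three consecutive 10-min samples, six animals.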

For assay [5], the species on record is Rattus norvegicus. The experiment in a line: Compound was tested for the Na+ excretion for treated over control animals. It is filed as functional. The procedure, abridged: as §1
The species named for assay [6] is Rattus norvegicus. The experiment in a line: Compound was tested for antihypertensive activity in 5/6 nephrectomized rats. It is filed as functional. The gist of the method: (§2)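 Rats were anesthetized with halothane after skin infiltration with 2% lidocaine, and the femoral artery and vein were cannulated. After recovery, arterial pressure was recorded. A saline control period was followed by i.v. infusion in 30-min steps at 0.1, 0.2, 0.5 and 1.0 μg/kg per min (70 μL/kg per min). Hydralazine (100 μg/kg per min) was given for standardization. ED50 is in nmol/kg per min, from six animals.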

For assay [7], the species on record is Rattus norvegicus. The experiment in a line: Compound was tested for antihypertensive activity in DOCA nephrectomized rats. The class given is functional. The gist of the method: as §2

Starred links: 1 amine or outer side, 2 acyl side, 3 side chain; linkers in the order of their positions; H or OH if unused. Positions of bridges follow the written chain, without caps; N, C: chain ends. Non-standard residues stand in square brackets, D forms with d. Residues, ends and D or L forms follow the SMILES beside them. βAsp = O=C(O)[C@H](CC(=O)[*:2])N[*:1]; Asu = N[C@@H](CCCCCC(=O)O)C(=O)O; Pen = CC(C)(S)[C@H](N)C(=O)O; hCys = N[C@@H](CCS)C(=O)O; X2 = O=C(CCC[*:2])[*:1]; X1 = O=C(CC[*:2])[*:1]; CO = O=C([*:1])[*:2]

A word on the IC50: it is the concentration needed to halve the response being measured. A higher IC50 goes with lower potency. With `CC[C@H](C)[C@@H]1NC(=O)[C@H](CCCN=C(N)N)NC(=O)[C@H](CC(=O)O)NC(=O)[C@H]([C@@H](C)CC)NC(=O)[C@H](CCCN=C(N)N)NC(=O)CNC(=O)CNC(=O)[C@H](Cc2ccccc2)NC(=O)CCC=CC[C@@H](C(=O)N[C@@H](CC(N)=O)C(=O)N[C@@H](CO)C(=O)N[C@@H](Cc2ccccc2)C(=O)N[C@@H](CCCN=C(N)N)C(=O)N[C@@H](Cc2ccc(O)cc2)C(=O)O)NC(=O)CNC(=O)[C@H](CC(C)C)NC(=O)CNC(=O)[C@H](CO)NC(=O)[C@H](CCC(N)=O)NC(=O)[C@H](C)NC(=O)CNC1=O`, the IC50 in assay [1] turned out to be 0.63 nM; in assay [2] it was 51 nM. The compound further had an EC50 in assay [3] of 5.5e-10 M 50ul-1.

Turning to `CC[C@H](C)[C@@H]1NC(=O)[C@H](CCCN=C(N)N)NC(=O)[C@H](CC(=O)O)NC(=O)[C@H]([C@@H](C)CC)NC(=O)[C@H](CCCN=C(N)N)NC(=O)CNC(=O)CNC(=O)[C@H](Cc2ccccc2)NC(=O)CCCCC[C@@H](C(=O)N[C@@H](CC(N)=O)C(=O)N[C@@H](CO)C(=O)N[C@@H](Cc2ccccc2)C(=O)N[C@@H](CCCN=C(N)N)C(=O)N[C@@H](Cc2ccc(O)cc2)C(=O)O)NC(=O)CNC(=O)[C@H](CC(C)C)NC(=O)CNC(=O)[C@H](CO)NC(=O)[C@H](CCC(N)=O)NC(=O)[C@H](C)NC(=O)CNC1=O` (FGGRIDRIGAQSGLG[Asu]NSFRY-OH; lactam N-16), the results for the IC50 in assay [1] and in assay [2] were 0.78 nM and 28.8 nM, respectively. In addition, the EC50 in assay [3] came to 4.8e-10 M 50ul-1.

In assay [3], `CC[C@H](C)[C@@H]1NC(=O)[C@H](CCCN=C(N)N)NC(=O)[C@H](CC(=O)O)NC(=O)[C@H]([C@@H](C)CC)NC(=O)[C@H](CCCN=C(N)N)NC(=O)CNC(=O)CNC(=O)[C@H](Cc2ccccc2)NC(=O)[C@@H](NC(=O)[C@H](CO)NC(=O)[C@@H](N)CO)CSSC[C@@H](C(=O)N[C@@H](CC(N)=O)C(=O)N[C@@H](CO)C(=O)N[C@@H](Cc2ccccc2)C(=O)N[C@@H](CCCN=C(N)N)C(=O)N[C@@H](Cc2ccc(O)cc2)C(=O)O)NC(=O)CNC(=O)[C@H](CC(C)C)NC(=O)CNC(=O)[C@H](CO)NC(=O)[C@H](CCC(N)=O)NC(=O)[C@H](C)NC(=O)CNC1=O` (H-SSCFGGRIDRIGAQSGLGCNSFRY-OH; disulfide 3-19) [listing 1 of 2 here] registered an EC50 of 8.9e-11 M 50ul-1.

For the compound `CC[C@H](C)[C@@H]1NC(=O)[C@H](CCCN=C(N)N)NC(=O)[C@H](CC(=O)O)NC(=O)[C@H]([C@@H](C)CC)NC(=O)[C@H](CCCN=C(N)N)NC(=O)CNC(=O)CNC(=O)[C@H](Cc2ccccc2)NC(=O)CCSCC[C@@H](C(=O)N[C@@H](CC(N)=O)C(=O)N[C@@H](CO)C(=O)N[C@@H](Cc2ccccc2)C(=O)N[C@@H](CCCN=C(N)N)C(=O)N[C@@H](Cc2ccc(O)cc2)C(=O)O)NC(=O)CNC(=O)[C@H](CC(C)C)NC(=O)CNC(=O)[C@H](CO)NC(=O)[C@H](CCC(N)=O)NC(=O)[C@H](C)NC(=O)CNC1=O` (FGGRIDRIGAQSGLG[hCys]NSFRY-OH; linker N-16 via X1), the half-maximal inhibitory concentration (IC50) in assay [1] stood at 0.21 nM; in assay [2] it was 7.8 nM. In assay [3], this compound yielded an EC50 of 3.5e-10 M 50ul-1.

For `CC[C@H](C)[C@@H]1NC(=O)[C@H](CCCN=C(N)N)NC(=O)[C@H](CC(=O)O)NC(=O)[C@H]([C@@H](C)CC)NC(=O)[C@H](CCCN=C(N)N)NC(=O)CNC(=O)CNC(=O)[C@H](Cc2ccccc2)NC(=O)[C@@H](NC(=O)[C@H](CO)NC(=O)[C@@H](N)CO)CSSC[C@@H](C(=O)N[C@@H](CC(N)=O)C(=O)N[C@@H](CO)C(=O)N[C@@H](Cc2ccccc2)C(=O)N[C@@H](CCCN=C(N)N)C(=O)N[C@@H](Cc2ccc(O)cc2)C(=O)O)NC(=O)CNC(=O)[C@H](CC(C)C)NC(=O)CNC(=O)[C@H](CO)NC(=O)[C@H](CCC(N)=O)NC(=O)[C@H](C)NC(=O)CNC1=O` (H-SSCFGGRIDRIGAQSGLGCNSFRY-OH; disulfide 3-19) [listing 2 of 2 here], the IC50 in assay [1] amounted to 0.35 nM; in assay [2] it was 1.37 nM.

Take `CC[C@H](C)[C@H](NC(=O)[C@H](CCCN=C(N)N)NC(=O)[C@H](CC(=O)O)NC(=O)[C@@H](NC(=O)[C@H](CCCN=C(N)N)NC(=O)CNC(=O)CNC(=O)[C@H](Cc1ccccc1)NC(=O)N[C@@H](CC(=O)OC)C(=O)O)[C@@H](C)CC)C(=O)NCC(=O)N[C@@H](C)C(=O)N[C@@H](CCC(N)=O)C(=O)N[C@@H](CO)C(=O)NCC(=O)N[C@@H](CC(C)C)C(=O)NCC(=O)N[C@@H](CS)C(=O)N[C@@H](CC(N)=O)C(=O)N[C@@H](CO)C(=O)N[C@@H](Cc1ccccc1)C(=O)N[C@@H](CCCN=C(N)N)C(=O)N[C@@H](Cc1ccc(O)cc1)C(=O)O` ({OMe-βAsp-CO}-FGGRIDRIGAQSGLGCNSFRY-OH): the Electrolyte excretion in assay [4] was found to be 23.5 uM sample-1; in assay [5], 38.1 uM sample-1. For the same compound, the ED50 in assay [6] was above 2 nM/min/kg; in assay [7], above 4 nM/min/kg. For the same compound, the IC50 in assay [2] stood at 8.67 nM. Besides, the EC50 in assay [3] amounted to 1.4e-10 M 50ul-1.

With `CC[C@H](C)[C@@H]1NC(=O)[C@H](CCCN=C(N)N)NC(=O)[C@H](CC(=O)O)NC(=O)[C@H]([C@@H](C)CC)NC(=O)[C@H](CCCN=C(N)N)NC(=O)CNC(=O)CNC(=O)[C@H](Cc2ccccc2)NC(=O)CCCSC(C)(C)[C@@H](C(=O)N[C@@H](CC(N)=O)C(=O)N[C@@H](CO)C(=O)N[C@@H](Cc2ccccc2)C(=O)N[C@@H](CCCN=C(N)N)C(=O)N[C@@H](Cc2ccc(O)cc2)C(=O)O)NC(=O)CNC(=O)[C@H](CC(C)C)NC(=O)CNC(=O)[C@H](CO)NC(=O)[C@H](CCC(N)=O)NC(=O)[C@H](C)NC(=O)CNC1=O` (FGGRIDRIGAQSGLG[Pen]NSFRY-OH; linker N-16 via X2), the results for the IC50 in assay [1] and in assay [2] were 0.35 nM and 7.8 nM, respectively. In assay [3], this compound showed an EC50 of 6.8e-10 M 50ul-1.

Take `CC[C@H](C)[C@@H]1NC(=O)[C@H](CCCN=C(N)N)NC(=O)[C@H](CC(=O)O)NC(=O)[C@H]([C@@H](C)CC)NC(=O)[C@H](CCCN=C(N)N)NC(=O)CNC(=O)CNC(=O)[C@H](Cc2ccccc2)NC(=O)CCCSC[C@@H](C(=O)N[C@@H](CC(N)=O)C(=O)N[C@@H](CO)C(=O)N[C@@H](Cc2ccccc2)C(=O)N[C@@H](CCCN=C(N)N)C(=O)N[C@@H](Cc2ccc(O)cc2)C(=O)O)NC(=O)CNC(=O)[C@H](CC(C)C)NC(=O)CNC(=O)[C@H](CO)NC(=O)[C@H](CCC(N)=O)NC(=O)[C@H](C)NC(=O)CNC1=O` (FGGRIDRIGAQSGLGCNSFRY-OH; linker N-16 via X2): the results for the IC50 in assay [1] and in assay [2] were 0.56 nM and 6.17 nM, respectively. In addition, the EC50 in assay [3] came to 2.6e-10 M 50ul-1.
